Experimental data published in ChEMBL document CHEMBL4038268, “Methylpyrrole inhibitors of BET bromodomains” (Bioorg Med Chem Lett, 2017).

Tests used:
[1] = target: T1, Transcription intermediary factor 1-alpha (Homo sapiens, UniProt O15164); assay: Inhibition of human TRIM24-phd-bromo (P790 to P977 residues) expressed in bacterial expression system by BROMOscan assay
T1 sequence (O15164 whole entry): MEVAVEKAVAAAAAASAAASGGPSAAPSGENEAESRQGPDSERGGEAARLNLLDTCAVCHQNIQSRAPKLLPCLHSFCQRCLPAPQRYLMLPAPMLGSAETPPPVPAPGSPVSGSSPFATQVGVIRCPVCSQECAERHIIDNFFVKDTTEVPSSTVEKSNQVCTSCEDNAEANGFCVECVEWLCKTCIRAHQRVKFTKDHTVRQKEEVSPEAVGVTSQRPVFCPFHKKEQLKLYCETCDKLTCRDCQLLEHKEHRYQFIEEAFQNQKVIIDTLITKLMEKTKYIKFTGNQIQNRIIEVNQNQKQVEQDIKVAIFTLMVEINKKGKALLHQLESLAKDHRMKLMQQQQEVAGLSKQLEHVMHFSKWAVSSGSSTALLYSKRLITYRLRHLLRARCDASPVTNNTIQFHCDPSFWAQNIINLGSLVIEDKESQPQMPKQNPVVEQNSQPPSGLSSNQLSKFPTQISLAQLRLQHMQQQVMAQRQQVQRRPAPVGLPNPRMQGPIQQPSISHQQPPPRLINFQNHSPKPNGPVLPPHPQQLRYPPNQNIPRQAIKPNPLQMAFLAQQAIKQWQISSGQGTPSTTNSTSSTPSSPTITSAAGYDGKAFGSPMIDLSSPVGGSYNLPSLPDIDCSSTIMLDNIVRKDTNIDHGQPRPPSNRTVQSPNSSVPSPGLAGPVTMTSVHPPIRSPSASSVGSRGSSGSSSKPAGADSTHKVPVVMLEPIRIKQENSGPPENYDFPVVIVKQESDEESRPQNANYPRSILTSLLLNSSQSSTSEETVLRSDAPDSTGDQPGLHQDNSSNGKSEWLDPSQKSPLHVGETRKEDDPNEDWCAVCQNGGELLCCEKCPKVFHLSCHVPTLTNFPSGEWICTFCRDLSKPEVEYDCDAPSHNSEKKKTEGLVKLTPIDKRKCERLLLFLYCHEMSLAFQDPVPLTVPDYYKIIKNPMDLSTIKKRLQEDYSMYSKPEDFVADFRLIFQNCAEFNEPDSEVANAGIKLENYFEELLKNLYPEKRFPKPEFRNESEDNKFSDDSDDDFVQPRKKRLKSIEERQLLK

[2] = target: T2, Bromodomain and PHD finger-containing protein 3 (Homo sapiens, UniProt Q9ULD4); assay: Inhibition of human BRPF3 (E588 to G701 residues) expressed in bacterial expression system by BROMOscan assay
T2 sequence (Q9ULD4 whole entry): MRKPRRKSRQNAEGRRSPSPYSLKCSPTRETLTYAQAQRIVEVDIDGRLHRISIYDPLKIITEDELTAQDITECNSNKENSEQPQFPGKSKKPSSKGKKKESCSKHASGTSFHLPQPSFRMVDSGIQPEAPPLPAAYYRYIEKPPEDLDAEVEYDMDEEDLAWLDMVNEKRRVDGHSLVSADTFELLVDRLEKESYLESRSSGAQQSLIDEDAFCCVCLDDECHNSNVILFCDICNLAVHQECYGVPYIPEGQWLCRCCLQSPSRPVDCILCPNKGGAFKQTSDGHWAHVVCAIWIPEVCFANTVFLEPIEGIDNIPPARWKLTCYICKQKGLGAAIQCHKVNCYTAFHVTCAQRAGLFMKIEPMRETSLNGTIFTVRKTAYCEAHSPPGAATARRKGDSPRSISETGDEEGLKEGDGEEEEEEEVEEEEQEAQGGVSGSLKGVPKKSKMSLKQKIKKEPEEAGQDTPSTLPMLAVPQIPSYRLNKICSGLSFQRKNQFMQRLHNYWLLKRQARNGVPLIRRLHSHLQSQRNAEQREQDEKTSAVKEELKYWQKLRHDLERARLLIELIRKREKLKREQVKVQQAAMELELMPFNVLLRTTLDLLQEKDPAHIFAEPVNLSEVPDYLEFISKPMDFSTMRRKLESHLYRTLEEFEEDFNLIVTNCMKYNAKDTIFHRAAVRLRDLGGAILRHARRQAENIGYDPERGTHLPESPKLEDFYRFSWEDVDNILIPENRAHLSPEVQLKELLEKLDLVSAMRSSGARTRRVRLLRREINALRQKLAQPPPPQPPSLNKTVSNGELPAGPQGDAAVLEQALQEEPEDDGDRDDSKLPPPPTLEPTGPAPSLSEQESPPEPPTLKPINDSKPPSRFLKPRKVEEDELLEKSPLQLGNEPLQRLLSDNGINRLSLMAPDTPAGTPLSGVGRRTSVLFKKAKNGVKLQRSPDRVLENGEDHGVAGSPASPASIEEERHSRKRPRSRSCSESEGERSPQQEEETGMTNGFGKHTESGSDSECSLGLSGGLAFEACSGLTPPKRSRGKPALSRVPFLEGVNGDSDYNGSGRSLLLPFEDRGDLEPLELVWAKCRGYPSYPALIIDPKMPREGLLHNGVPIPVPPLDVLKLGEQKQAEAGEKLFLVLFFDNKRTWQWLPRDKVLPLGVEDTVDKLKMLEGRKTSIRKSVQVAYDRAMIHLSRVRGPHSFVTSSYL

[3] = target: T3, Bromodomain-containing protein 4 (Homo sapiens, UniProt O60885); assay: Binding affinity to His-tagged BRD4 BD1-BD2 (K57 to K550 residues) (unknown origin) after 1 hr by Alexa-647-conjugated probe based TR-FRET assay
[4] = target: T3, Bromodomain-containing protein 4; assay: Inhibition of BRD4 (unknown origin) expressed in human H1299 cells co-expressing HPV16-LCR/E2 after 24 hrs by Bright Glo-luciferase reporter gene assay; assay type: cell-based
How it was run: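 Target-engagement reporter in an H1299-derived line carrying a stably integrated E2 expression cassette and an HPV-LCR-driven luciferase reporter. The read-out is BRD4-dependent E2-mediated transcriptional repression. EC50 is the mean of two measurements.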

Protein polybromo-1 = Protein polybromo-1 (Homo sapiens, UniProt Q86U86); assay: Inhibition of human PBRM1 bromodomain 2 (S178 to E291 residues) expressed in bacterial expression system by BROMOscan assay
[5] = Half life in mouse at 3 mg/kg, iv; assay type: ADME, organism-based; details: in vivo
[6] = target: T3, Bromodomain-containing protein 4; assay: Binding affinity to BRD4 BD1 (K57 to E168 residues) (unknown origin) after 1 hr by Alexa-647-conjugated probe based TR-FRET assay

Protein polybromo-1, sequence (Q86U86 whole entry, the tested form may be a part): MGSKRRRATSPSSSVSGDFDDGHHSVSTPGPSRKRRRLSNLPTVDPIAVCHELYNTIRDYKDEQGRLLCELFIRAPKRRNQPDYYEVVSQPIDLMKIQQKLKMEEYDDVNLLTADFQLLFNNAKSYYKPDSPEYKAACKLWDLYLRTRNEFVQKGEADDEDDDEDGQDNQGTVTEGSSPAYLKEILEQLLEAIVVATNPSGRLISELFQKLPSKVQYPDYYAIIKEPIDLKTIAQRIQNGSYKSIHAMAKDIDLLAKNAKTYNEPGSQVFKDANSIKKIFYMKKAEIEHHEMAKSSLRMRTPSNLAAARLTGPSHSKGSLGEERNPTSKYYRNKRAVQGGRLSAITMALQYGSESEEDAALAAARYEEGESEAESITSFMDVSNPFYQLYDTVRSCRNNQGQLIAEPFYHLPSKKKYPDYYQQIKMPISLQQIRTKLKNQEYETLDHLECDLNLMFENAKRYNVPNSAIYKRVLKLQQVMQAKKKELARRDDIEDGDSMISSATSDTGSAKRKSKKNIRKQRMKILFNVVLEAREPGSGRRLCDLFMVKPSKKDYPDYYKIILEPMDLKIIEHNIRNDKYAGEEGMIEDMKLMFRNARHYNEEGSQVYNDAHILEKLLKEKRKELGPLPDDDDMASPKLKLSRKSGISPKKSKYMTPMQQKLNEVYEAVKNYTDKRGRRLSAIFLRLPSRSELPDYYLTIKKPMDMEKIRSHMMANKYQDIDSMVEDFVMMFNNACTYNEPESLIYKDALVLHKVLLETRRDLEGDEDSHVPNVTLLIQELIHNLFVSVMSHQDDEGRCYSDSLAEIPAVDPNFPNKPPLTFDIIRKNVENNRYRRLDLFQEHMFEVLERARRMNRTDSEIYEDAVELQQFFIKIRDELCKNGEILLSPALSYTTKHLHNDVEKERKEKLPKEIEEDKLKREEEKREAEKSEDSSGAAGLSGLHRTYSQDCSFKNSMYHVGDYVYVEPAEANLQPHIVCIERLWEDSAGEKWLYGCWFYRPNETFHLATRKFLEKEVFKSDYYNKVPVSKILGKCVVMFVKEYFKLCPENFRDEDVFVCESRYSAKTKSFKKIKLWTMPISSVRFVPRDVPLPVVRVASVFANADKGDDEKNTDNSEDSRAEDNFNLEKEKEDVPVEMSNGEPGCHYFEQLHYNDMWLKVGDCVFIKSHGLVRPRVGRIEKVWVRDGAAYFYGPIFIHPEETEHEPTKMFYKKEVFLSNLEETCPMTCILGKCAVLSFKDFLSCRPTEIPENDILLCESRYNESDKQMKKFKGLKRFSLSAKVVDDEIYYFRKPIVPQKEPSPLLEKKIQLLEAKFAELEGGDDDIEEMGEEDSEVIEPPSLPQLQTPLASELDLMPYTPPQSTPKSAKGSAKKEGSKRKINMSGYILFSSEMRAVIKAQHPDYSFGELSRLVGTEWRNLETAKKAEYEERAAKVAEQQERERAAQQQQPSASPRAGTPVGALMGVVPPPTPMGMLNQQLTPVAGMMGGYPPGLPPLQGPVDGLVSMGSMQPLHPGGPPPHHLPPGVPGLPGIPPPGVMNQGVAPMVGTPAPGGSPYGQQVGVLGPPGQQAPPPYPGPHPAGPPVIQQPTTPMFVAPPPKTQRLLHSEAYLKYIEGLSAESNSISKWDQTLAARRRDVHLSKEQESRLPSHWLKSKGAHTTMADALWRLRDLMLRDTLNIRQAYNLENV

IC50 [1] [nM]	IC50 [2] [nM]	Ki [3] [nM]	EC50 [4] [nM]	IC50 (Protein polybromo-1) [nM]	half-life [5] [h]	Ki [6] [nM]	Structure (SMILES)
> 10000	> 10000	300	290	> 10000	1.3	34	Cc1[nH]c(-c2cc(S(C)(=O)=O)ccc2Oc2ccc(F)cc2F)c2c1C(=O)NCC2
10000	> 10000	98	150	> 10000	2.5	77	Cn1cc(-c2cc(S(C)(=O)=O)ccc2Oc2ccc(F)cc2F)c2cc[nH]c(=O)c21

Structure (SMILES)	IC50 [1] [nM]	IC50 [2] [nM]	Ki [3] [nM]	EC50 [4] [nM]	IC50 (Protein polybromo-1) [nM]	half-life [5] [h]	Ki [6] [nM]
Cc1[nH]c(-c2cc(NS(C)(=O)=O)ccc2Oc2ccccc2)c2c1C(=O)CCC2	> 10000	> 10000	33	51	> 10000	0.6	18
